Assay outcomes deposited in PubChem by several laboratories.
ALR inh – inhibitors of human ALR sulfhydryl oxidase, primary screen, biochemical, H2O2 detection, HRP-luminol luminescence, single point; FAD-linked sulfhydryl oxidase ALR (Homo sapiens), P55789; purified ALR, DTT oxidation; inhibition, % (no concentration beside the values); 3.8% of 290,000 active; AID 485317, 2010;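 active means mean replicate inhibition above about 79%, with every replicate also reaching it, limit read from the data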
Target sequence (P55789 whole entry, looked up): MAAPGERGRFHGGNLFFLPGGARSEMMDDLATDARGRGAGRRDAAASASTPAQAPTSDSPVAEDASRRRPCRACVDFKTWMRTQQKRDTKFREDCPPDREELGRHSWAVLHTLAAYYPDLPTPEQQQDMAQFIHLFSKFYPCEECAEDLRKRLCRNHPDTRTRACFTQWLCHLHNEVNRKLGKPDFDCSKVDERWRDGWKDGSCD
ATG4B inh – ATG4B protease inhibitors, primary screen, biochemical, fluorescence, uHTS; Cysteine protease ATG4B (Homo sapiens), Q9Y4P1; ATG4B cleavage of LC3-PLA2, NBD-HPC fluorescence, 1 h; inhibition, % at 8.33 µM; 0.51% of 340,000 active; in the data active means inhibition above about 40%
NALP1 yeast inh – NALP1 inflammasome inhibitors in reconstituted yeast, colorimetric, S. cerevisiae, triplicate retest | S. cerevisiae NALP1/ASC/caspase-1 growth, X-gal OD620, 72 h | inhibition, % at 10 µM | 0.61% of 280,000 active | AID 2071, 2009; in the data active means inhibition mostly above about 24%, no sharp cut-off; inactive means mostly below about 32%
Calb FLC – C. albicans growth inhibition with fluconazole, primary screen, CaCi-2 strain, Alamar Blue fluorescence; C. albicans CaCi-2 (fluconazole-resistant clinical isolate) + fluconazole, 48 h; growth inhibition, % (no concentration beside the values); 0.57% of 300,000 active; AID 1979, 2009;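 active means growth inhibition above about 58% in most replicates, limit read from the data, passing the limit was not always enough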;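 further: all wells also contain fluconazole at 8 µg/ml as a sub-toxic cotreatment; 0% = median of DMSO wells and 100% = median of geldanamycin control wells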
UCH37 inh – inhibitors of human UCH37 deubiquitinase, primary screen, biochemical, Ub-AMC cleavage, fluorescence. purified proteasome/UCH37. Ubiquitin carboxyl-terminal hydrolase isozyme L5 (Homo sapiens), Q9Y5K5. inhibition, % (test concentration not listed). 0.33% of 330,000 active;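 active means mean inhibition over replicate wells above about 20%, limit read from the data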;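 further: 0% = compound-free wells with enzyme and 100% = wells lacking proteasome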
Target sequence (Q9Y5K5 whole entry, looked up): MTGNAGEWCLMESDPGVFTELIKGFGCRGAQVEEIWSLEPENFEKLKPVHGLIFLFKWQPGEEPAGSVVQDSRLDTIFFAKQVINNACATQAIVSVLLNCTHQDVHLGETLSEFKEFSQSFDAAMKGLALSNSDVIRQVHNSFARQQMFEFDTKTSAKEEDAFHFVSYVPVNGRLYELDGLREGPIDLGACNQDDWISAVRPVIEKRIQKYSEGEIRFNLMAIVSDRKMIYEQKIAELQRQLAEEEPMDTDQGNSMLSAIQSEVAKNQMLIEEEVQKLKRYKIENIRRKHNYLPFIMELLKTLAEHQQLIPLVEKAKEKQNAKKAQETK
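Material: human UCH37 enzyme supplied as purified proteasome complex. Measure: % inhibition of Ub-AMC cleavage fluorescence. Medium: pH 7.4 Tris-HCl (50 mM) with ovalbumin, ATP-MgCl2, DTT. Times: 30 min preincubation with enzyme, 25 min cleavage at room temperature. Detection: AMC fluorescence intensity at 355/460 nm.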
NLRP3 yeast inh – NALP3 inflammasome inhibitors in reconstituted yeast, primary screen, luminescence, uHTS | 0.39% of 330,000 active | inhibition, % at 10 µM | Yeast reconstituted NLRP3/ASC/caspase-1, beta-gal luminescence, 24 h;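 active means inhibition of 50% or more; inactive means inhibition below 50%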;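 further: plate controls were induced DMSO wells for no effect and uninduced yeast grown without galactose for full effect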
Numbers without * were called inactive; u = inconclusive; x = not tested or not shown. A selection: hits, their analogues and other compounds. The true share with any hit is near 4.8%.

SMILES	ALR inh	ATG4B inh	NALP1 yeast inh	Calb FLC	UCH37 inh	NLRP3 yeast inh
COC(=O)c1ccc(C=NN2CCN(Cc3ccc(Cl)cc3)CC2)cc1	x	x	x	x	3	x
CC1CN(S(=O)(=O)c2ccc(C(=O)Nc3nnc(-c4ccco4)o3)cc2)CC(C)O1 (stereo not given)	87*	-3	-19	-36	7	17
O=C(O)c1cccc(NN=CC2=C(Cl)c3cc(Cl)ccc3SC2)c1	x	x	x	x	10	x
COc1ccc2cc3cc(C(=O)Nc4ccccc4N4CCN(C)CC4)oc3nc2c1	-3	-16	-2	-4	-9	39
C=CCn1cc(/C=C/c2cc[n+](C)cc2)c2ccccc21	-38	-12	11	71	22*	16
CCOc1ccc(NC(=O)CSc2ccccc2N)cc1	x	0	-12	-10	2	10
CCc1ccc(-c2nc(CSCC(=O)NCCCN3CCCC3=O)c(C)o2)cc1	99*	-15	4	-1	3	-4
Cc1ccc(NC(=O)Cc2nc(-c3c[nH]c(C(=O)N4CCCC4)c3)cs2)c(C)c1	98*	2	x	x	-2	12
O=C(NN=C1CCCC1)c1cccs1	-5	-8	15	1	3	5
COc1ccc(N2CCN(C(=O)C3CCN(S(=O)(=O)c4cccs4)CC3)CC2)cc1	45	-8	-11	1	0	13
CC(=NN1CCN(Cc2ccccc2Cl)CC1)c1ccc(F)cc1	x	x	x	x	1	x
O=C(CNC(=O)c1cccs1)NCC(=O)OCC(=O)c1ccc([N+](=O)[O-])cc1	96*	9	12	2	4	8
CC(C)Cn1c(N)c(C=O)c(=O)n(C)c1=O	100*	4	10	49	-1	-8
CCn1c(NCc2cc(OC)ccc2OC)nc2ccccc21	4	-10	14	-22	-1	6
O=Nc1c(O)n(Cc2cccc(Cl)c2)c2ccccc12	1	-11	-4	84*	6	17
CC(C)OP(=O)(c1ccc(N(C)C)cc1)C(O)c1ccccc1 (stereo not given)	-1	-10	19	98*	3	-12
CC1(C)Cc2nc3n[nH]c(N)c3cc2CO1	87*	-6	13	-10	3	10
CC(=O)C1=C(O)C(=O)N(c2ccc(C)cc2)C1c1ccc([N+](=O)[O-])cc1 (stereo not given)	29	-10	8	-12	11	11
Oc1ccc(NC(=S)Nc2ccc(F)cc2)cc1	98*	5	10	1	5	8
COC(=O)C1C(C(C)C)N(c2ccccc2)OC1(C)O (stereo not given)	86*	8	6	-6	1	14
CC(=Nc1ccc(C)cc1)c1sc2ccccc2c1O	4	25	26	1	4	30
Cc1cccc(Sc2c([N+](=O)[O-])ncn2C)c1	98*	-12	-12	30	4	-23
COc1ccc(C(=O)N2CCCC(Nc3ccc(F)cc3)C2)c(OC)c1 (stereo not given)	98*	-5	30*	12	3	14
CN(C)S(=O)(=O)Oc1cccc(C(=O)Nc2cccc(Cl)c2)c1	x	-15	-2	108*	5	21
CCN(CC)S(=O)(=O)c1ccc(NC(=O)CSc2ncnc3ccccc23)cc1	98*	15	26	-1	3	12
SMILES	ALR inh	ATG4B inh	NALP1 yeast inh	Calb FLC	UCH37 inh	NLRP3 yeast inh
CCOc1ccc(-c2csc(NNC3=NCCCCC3)n2)cc1	99*	-14	-18	-17	3	-6
COCCCNC(=S)N/N=C/c1ccc(O)cc1	99*	1	18	-3	x	2
O=C(Nc1ccccc1)N1CCc2ccccc2C1	2	-7	50*	5	2	20
COc1ccc(-c2nnc(NC(=O)c3ccc4c(c3)OCCO4)o2)cc1	0	-12	17	-1	-6	14
O=C(NN=C/C=C/c1ccc(Br)cc1)c1ccc2c(c1)OCO2	x	x	x	x	6	x
CC(C)C(C)NC(=O)CSc1nc2scc(-c3ccco3)c2c(=O)n1-c1ccccc1 (stereo not given)	96*	-4	25	11	-8	4
CC(=O)N1CCN(C(=O)c2cc3ccccc3o2)CC1	-9	-11	18	8	1	-1
NC(N)=NN=Cc1ccc(OCc2ccccc2)c(OCc2ccccc2)c1	x	x	x	x	2	x
Cc1cc(C)nc(SCC(=O)c2cc3ccccc3oc2=O)n1	93*	1	-6	-3	5	1
CSCCOC(=O)COc1ccc(C=NNC(=O)c2nn(C)cc2Cl)cc1	x	x	x	x	4	x
CC(=O)N1CCN(c2nnc(-c3ccccc3)c3ccccc23)CC1	1	1	-15	9	2	1
O=C(NNC(=S)NC(=O)c1sc2ccccc2c1Cl)c1ccc(Cl)cc1	98*	4	26	-9	x	24
O=c1[nH]c(CSc2nc3ccccc3s2)nc2ccccc12	-129	-4	x	4	0	9
Cc1cccc(C(=O)Nc2onc(C)c2C#N)c1	96*	-6	6	u	3	-13
CC(=NNC(=O)C(=O)Nc1cccc(Cl)c1C)c1ccncc1	x	x	x	x	0	x
COc1ccccc1NC(=O)CSc1nncn1-c1cccnc1	3	-3	3	-2	0	20
O=C(Nc1cccc(F)c1)c1cccnc1N1CCOCC1	85*	6	2	-12	6	2
O=C(NCCCO)Nc1ccc2nc(-c3ccco3)c(-c3ccco3)nc2c1	-21	x	-12	x	x	11
COc1ccc(-n2c(CNC(=O)COc3ccccc3)n[nH]c2=S)cc1	0	-2	-5	-13	-3	3
COc1cccc2sc(N=CN(C)C)nc12	x	x	x	x	8	x
CCC(C(=O)Oc1c(C(C)C)cccc1C(C)C)c1ccccc1 (stereo not given)	-12	-9	x	x	33*	17
S=c1nccc(-c2ccc3c(c2)CCO3)[nH]1	98*	-13	x	1	x	17
O=C(CN1CCCC1)N/N=C/c1ccc(-c2cccc(Cl)c2)o1	0	-18	32*	12	x	2
O=C(Cc1csc(N2CCOCC2)n1)NN=Cc1ccc(Cl)cc1Cl	x	x	x	x	2	x
Cc1ccc2occ(/C=N/NC(=O)c3ccc(O)cc3)c(=O)c2c1	98*	-6	-32	10	x	3
Cc1ccc(-c2c(C(=O)NN=CC3CCCCC3)nnn2-c2nonc2N)cc1	x	x	x	x	3	x
CC(=O)NC1C(=O)N=C(SCC(=O)Nc2sc3c(c2C#N)CCCCCC3)NC1=O (stereo not given)	99*	-5	16	-10	7	8
